pIC50: −log10 of the molar value.
Key:
Plasmodium falciparum [1] = test: Antiplasmodial activity against Plasmodium falciparum 3D7 infected in po dosed non-myelodepleted NOD-SCID IL2Rgammanull mouse engrafted with human erythrocytes assessed as reduction of parasitemia level administered qd for 4 days; type: functional; conditions: 3D7, po, 96 h
Procedure, shortened: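 P. falciparum-infected engrafted NSG mice were dosed orally once daily for four consecutive days. Blood parasitemia was monitored, and a 90% effective dose was derived along with the blood exposure at that dose.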

[2] = Metabolic stability of the compound in mouse liver microsomes assessed as compound remaining at 0.1 uM after 30 mins by LC-MS/MS analysis; type: ADME; conditions: 0.5 h
Plasmodium falciparum [3] = test: Antiplasmodial activity against multidrug resistant Plasmodium falciparum K1 infected in human erythrocytes after 48 hrs by [3H]-hypoxanthine incorporation assay; type: functional, organism-based
Plasmodium falciparum [4] = test: Antiplasmodial activity against drug sensitive Plasmodium falciparum NF54 infected in human erythrocytes after 48 hrs by [3H]-hypoxanthine incorporation assay; type: functional, organism-based
Liver microsome [5] = test: Metabolic stability of the compound in rat liver microsomes assessed as compound remaining at 0.1 uM after 30 mins by LC-MS/MS analysis; type: ADME; conditions: 0.5 h
Liver microsome [6] = test: Metabolic stability of the compound in human liver microsomes assessed as compound remaining at 0.1 uM after 30 mins by LC-MS/MS analysis; type: ADME; conditions: 0.5 h
Plasmodium berghei [7] = test: Antiplasmodial activity against Plasmodium berghei ANKA expressing GFP infected in mouse assessed as means survival days at 30 mg/kg, po qd for 4 days; type: functional
Plasmodium berghei [8] = test: Antiplasmodial activity against Plasmodium berghei ANKA expressing GFP infected in mouse assessed as reduction of parasitemia level at 30 mg/kg, po qd for 4 days; type: functional; design: scale not given: the % may be the effect or the level left
[9] = Oral bioavailability in rat at 20 mg/kg; type: ADME, organism-based; conditions: in vivo
[10] = Drug level in mouse blood at 50 mg/kg, po after 4 hrs; type: ADME, organism-based; conditions: read-out: Drug uptake
Procedure, shortened: (§1)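 Snapshot whole-blood levels of parent and its sulfone metabolite at 1, 4 and 24 h after the first 50 mg/kg oral dose. Samples came from the P. berghei-infected efficacy mice, dosed in HPMC suspension vehicle.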

[11] = Plasma clearance in rat at 5 mg/kg, iv; type: ADME, organism-based
[12] = (§2) Drug level in mouse blood at 50 mg/kg, po after 24 hrs; type: ADME, organism-based; conditions: blood, read-out: Drug uptake; procedure, shortened: as §1
Plasmodium berghei [13] = test: Antiplasmodial activity against Plasmodium berghei ANKA expressing GFP infected in mouse assessed as means survival days at 50 mg/kg, po qd for 4 days; type: functional
Procedure, shortened: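 Mice (n = 3) infected with GFP-transfected P. berghei ANKA. Compounds dissolved or suspended in HPMC vehicle (0.5% w/v hydroxypropylmethylcellulose, 0.5% v/v benzyl alcohol, 0.4% v/v Tween 80, 0.9% w/v NaCl in water). Dosed orally 4, 24, 48 and 72 h after infection. Parasitemia read by flow cytometry (detection limit 0.1%). Survival recorded as mean survival time in days.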

Plasmodium berghei [14] = test: Antiplasmodial activity against sporozoite stage of Plasmodium berghei expressing luciferase infected in human HepG2-A16-CD81EGFP cells preincubated with cells for 18 hrs followed by protozoal infection measured after 48 hrs by bioluminescence assay; type: functional, organism-based
Procedure, shortened: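 HepG2 cells were pretreated 18 h with compound, then infected with freshly dissected luciferase-expressing P. berghei sporozoites. After a further 48 h with compound, viability of exoerythrocytic forms and of HepG2 host cells was read by bioluminescence.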

[15] = Drug level in mouse blood at 50 mg/kg, po after 1 hr; type: ADME, organism-based; conditions: read-out: Drug uptake; procedure, shortened: as §1
[16] = Half life in rat at 5 mg/kg, iv; type: ADME, organism-based; conditions: in vivo
[17] = Half life in rat at 20 mg/kg, po; type: ADME, organism-based; conditions: in vivo
[18] = Volume of distribution in rat at 5 mg/kg, iv; type: ADME, organism-based; conditions: in vivo
Plasmodium berghei [19] = test: Antiplasmodial activity against Plasmodium berghei ANKA expressing GFP infected in mouse assessed as reduction of parasitemia level at 50 mg/kg, po qd for 4 days measured on day 4 post last dose by flow cytometric analysis relative to control; type: functional; design: scale not given: the % may be the effect or the level left
Procedure, shortened: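 Mice (n = 3) infected with GFP-transfected P. berghei ANKA. Test agents were suspended in HPMC vehicle (0.5% w/v hydroxypropylmethylcellulose, 0.5% v/v benzyl alcohol, 0.4% v/v Tween 80, 0.9% w/v NaCl in water). Dosed orally at 4, 24, 48 and 72 h post-infection. Parasitemia read by flow cytometry on day 4 (96 h), detection limit 0.1%. Activity = control-minus-treated mean % parasitemia, relative to control.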

[20] = Selectivity index, ratio of IC50 for African green monkey VERO cells to IC50 for Plasmodium falciparum NF54; type: toxicity, cell-based; conditions: read-out: Ratio IC50
[21] = Selectivity index, ratio of IC50 for African green monkey VERO cells to IC50 for multidrug resistant Plasmodium falciparum K1; type: toxicity, cell-based; conditions: read-out: Ratio IC50
[22] = Selectivity index, ratio of IC50 for CHO cells to IC50 for Plasmodium falciparum NF54; type: toxicity, cell-based; conditions: hamster, read-out: Ratio IC50
[23] = Selectivity index, ratio of IC50 for CHO cells to IC50 for multidrug resistant Plasmodium falciparum K1; type: toxicity, cell-based; conditions: hamster, read-out: Ratio IC50
[24] = target: Voltage-gated inwardly rectifying potassium channel KCNH2 (Homo sapiens, UniProt Q12809); test: Inhibition of human ERG potassium channel by ionworks patch-clamp electrophysiology assay
[25] = Solubility of the compound in 0.01M HCl at pH 2 by Nephelometric analysis; type: physicochemical; conditions: buffer
Blood = test: as §2; type: ADME, organism-based; conditions: in vivo, 24 h, BLD = below limit of detection; procedure, shortened: as §1

Voltage-gated inwardly rectifying potassium channel KCNH2, sequence (Q12809 whole entry): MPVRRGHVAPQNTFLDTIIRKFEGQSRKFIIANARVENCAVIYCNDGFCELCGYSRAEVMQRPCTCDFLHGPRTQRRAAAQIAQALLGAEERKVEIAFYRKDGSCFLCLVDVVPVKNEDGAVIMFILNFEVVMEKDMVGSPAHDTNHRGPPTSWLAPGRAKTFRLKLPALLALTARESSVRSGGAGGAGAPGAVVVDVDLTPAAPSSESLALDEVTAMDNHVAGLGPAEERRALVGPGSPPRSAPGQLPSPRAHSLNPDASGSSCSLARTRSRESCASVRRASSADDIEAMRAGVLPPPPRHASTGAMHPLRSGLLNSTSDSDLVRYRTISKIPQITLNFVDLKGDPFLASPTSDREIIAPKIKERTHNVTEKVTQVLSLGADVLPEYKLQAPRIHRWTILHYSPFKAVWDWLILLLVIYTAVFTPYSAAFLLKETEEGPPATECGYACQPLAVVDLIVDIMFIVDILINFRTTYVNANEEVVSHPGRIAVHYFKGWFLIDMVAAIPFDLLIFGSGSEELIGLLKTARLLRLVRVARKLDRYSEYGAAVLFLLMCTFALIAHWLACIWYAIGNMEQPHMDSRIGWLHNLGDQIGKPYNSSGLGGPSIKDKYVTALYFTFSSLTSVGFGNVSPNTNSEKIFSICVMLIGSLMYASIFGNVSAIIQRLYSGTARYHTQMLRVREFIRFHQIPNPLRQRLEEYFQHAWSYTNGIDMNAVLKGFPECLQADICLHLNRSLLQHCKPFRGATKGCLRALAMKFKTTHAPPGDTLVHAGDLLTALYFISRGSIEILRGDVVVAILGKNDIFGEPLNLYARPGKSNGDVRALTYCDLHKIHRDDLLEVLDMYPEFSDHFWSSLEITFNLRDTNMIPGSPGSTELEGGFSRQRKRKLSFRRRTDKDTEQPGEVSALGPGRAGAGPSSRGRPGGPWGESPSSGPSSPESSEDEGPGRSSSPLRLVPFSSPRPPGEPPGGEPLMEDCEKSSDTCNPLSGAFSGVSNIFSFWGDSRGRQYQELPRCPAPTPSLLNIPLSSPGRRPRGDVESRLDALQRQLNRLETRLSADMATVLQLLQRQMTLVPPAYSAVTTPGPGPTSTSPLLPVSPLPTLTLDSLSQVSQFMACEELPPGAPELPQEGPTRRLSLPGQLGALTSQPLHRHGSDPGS

| SMILES | ED90 (Plasmodium falciparum [1]) [mg/kg] | Stability [2] | pIC50 (Plasmodium falciparum [3]) | pIC50 (Plasmodium falciparum [4]) | Stability (Liver microsome [5]) | Stability (Liver microsome [6]) | MSD (Plasmodium berghei [13]) [days] | Activity (Plasmodium berghei [19]) [%] | other results |
| --- | --- | --- | --- | --- | --- | --- | --- | --- | --- |
| CCN(CC)CCCC(C)Nc1ccnc2cc(Cl)ccc12 (stereo not given) [CHLOROQUINE] | 4.3 | – | – | – | – | – | – | – | – |
| CS(=O)(=O)c1ccc(-c2cnn3ccc(-c4cccc(S(C)(=O)=O)c4)nc23)cc1 | – | Stable | 8.66 | 8.59 | Stable | Stable | – | – | – |
| C[C@H]1[C@H](OC(=O)CCC(=O)O)O[C@@H]2O[C@@]3(C)CC[C@H]4[C@H](C)CC[C@@H]1[C@@]24OO3 [ARTESUNATE] | 11.1 | – | 8.40 | 8.52 | – | – | – | – | MSD (Plasmodium berghei [7]): 10 days; Activity (Plasmodium berghei [8]): 99% |
| CS(=O)(=O)c1ccc(-c2cnn3ccc(-c4cccc(S(=O)(=O)C5CC5)c4)nc23)cc1 | – | Stable | 9.43 | 9.38 | Stable | Stable | 7 | 86 | bioavailability [9]: 1%; concentration at 4 h [10]: 145 nM; clearance [11]: 1.1 mL/min/kg; concentration at 24 h [12]: < 10 nM; pIC50 (Plasmodium berghei [14]): 9.21; concentration at 1 h [15]: 169 nM; half-life [16]: 2.8 h; half-life [17]: 7.8 h; Vd [18]: 0.3 L/kg |
| CS(=O)(=O)c1ccc(-c2cnc3ccc(-c4cccc(S(=O)(=O)C5CC5)c4)cn23)cc1 | – | Stable | 7.42 | 7.34 | Stable | Stable | 10 | 99.5 | bioavailability [9]: 51%; clearance [11]: 8.7 mL/min/kg; selectivity ratio [20]: 700; half-life [16]: 3 h; half-life [17]: 3.9 h; Vd [18]: 2.3 L/kg; selectivity ratio [21]: 700; selectivity ratio [22]: 700; selectivity ratio [23]: 700 |
| CCc1nc(N)nc(N)c1-c1ccc(Cl)cc1 [PYRIMETHAMINE] | 0.9 | – | – | – | – | – | – | – | – |
| CS(=O)(=O)c1ccc(-c2cnn3ccc(-c4cccc(C(F)(F)F)c4)nc23)cc1 | – | Stable | 7.37 | 7.32 | Stable | Stable | – | – | – |
| CS(=O)(=O)c1ccc(-c2nnc3ccc(-c4cccc(C(F)(F)F)c4)cn23)cc1 | – | – | < 6.00 | < 6.00 | – | – | – | – | – |
| CS(=O)(=O)c1ccc(-c2cnc3ccc(-c4cccc(S(C)(=O)=O)c4)nn23)cc1 | – | Stable | – | – | Stable | Stable | 7 | 99.8 | pIC50 [24]: 6.05; selectivity ratio [20]: > 1000; pIC50 (Plasmodium berghei [14]): 8.39; selectivity ratio [21]: > 1000; selectivity ratio [22]: > 1000; selectivity ratio [23]: > 1000 |
| CS(=O)(=O)c1ccc(-c2cnn3c2NC(c2cccc(S(=O)(=O)C4CC4)c2)CC3)cc1 (stereo not given) | – | Stable | 7.34 | 7.36 | Stable | Stable | 7 | 78 | concentration at 4 h [10]: 177 nM; solubility [25]: soluble; Drug uptake (Blood): BLD; selectivity ratio [20]: > 1000; concentration at 1 h [15]: 456 nM; selectivity ratio [21]: > 1000; selectivity ratio [22]: > 1000; selectivity ratio [23]: > 1000 |
| O[C@@H](c1cc(C(F)(F)F)nc2c(C(F)(F)F)cccc12)[C@H]1CCCCN1 (relative stereo) [(S,R)-MEFLOQUINE] | 7.7 | – | – | – | – | – | – | – | MSD (Plasmodium berghei [7]): 29 days; Activity (Plasmodium berghei [8]): 99.9% |

— ChEMBL document CHEMBL3627607, “A Novel Pyrazolopyridine with in Vivo Activity in Plasmodium berghei- and Plasmodium falciparum-Infected Mouse Models from Structure-Activity Relationship Studies around the Core of Recently Identified Antimalarial Imidazopyridazines” (J Med Chem, 2015)
